Active and inactive are the calls of the source. How the calls were made is not given here.
Legend:
Cortical neurone [1] = assay: Neuroprotective activity against kainate-induced cell damage in mouse primary cortical neurons assessed as reduction in kainate-induced neurofilament loss by measuring increase in MAPK level at 1 uM pretreated followed by kainate challenge measured after 18 hrs by fluorescence assay; type: functional, cell-based; settings: in the assay text read “MAP2” for “MAPK”
Summary of the method: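 Mouse primary cortical neurons cultured as previously described; dendritic processes stained with anti-MAP2 antibody. Cell-profile perimeter measured by image analysis, each condition normalized to kainate-only.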

Cortical neurone [2] = assay: Neuroprotective activity against kainate-induced cell damage in mouse primary cortical neurons assessed as reversal of kainate-induced reduction in calcium flux by fura-2-AM dye based fluorescence assay; type: functional
Summary of the method: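 Mouse primary cortical neurons loaded with fura-2AM for 45 min, washed, then depolarized with 10 mM KCl to drive Ca2+ entry through voltage-gated calcium channels. Flux read on a plate-based system.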

Cortical neurone [3] = assay: Neuroprotective activity against kainate-induced cell death in mouse primary cortical neurons by MTT assay; type: functional, cell-based
Cortical neurone [4] = assay: Neuroprotective activity against kainate-induced cell death in mouse primary cortical neurons by cell counting method; type: functional, cell-based
Cortical neurone [5] = assay: Neuroprotective activity against kainate-induced cell death in mouse primary cortical neurons by caspase activation method; type: functional, cell-based
Mus musculus [6] = organism: Mus musculus; assay: Neuroprotective activity against kainate-induced cell death in mouse primary motor neurons by MTT assay; type: functional
Mus musculus [7] = organism: Mus musculus; assay: Neuroprotective activity against kainate-induced cell death in mouse primary motor neurons by cell counting method; type: functional
Mus musculus [8] = organism: Mus musculus; assay: Neuroprotective activity against kainate-induced cell death in mouse primary motor neurons by caspase activation method; type: functional

Row | Structure (SMILES) | Activity (Cortical neurone [1]) | Activity (Cortical neurone [2]) | Activity (Cortical neurone [3]) | Activity (Cortical neurone [4]) | Activity (Cortical neurone [5]) | Activity (Mus musculus [6]) | Activity (Mus musculus [7]) | Activity (Mus musculus [8])
1 | N=c1sc2cc(OC(F)(F)F)ccc2n1CCn1cc(C2CCCC2)nn1 | inactive | Active | inactive | inactive | inactive | inactive | inactive | inactive
2 | N=c1sc2cc(OC(F)(F)F)ccc2n1CCn1cc(-c2ccc(F)cc2)nn1 | inactive | Active | inactive | inactive | inactive | inactive | inactive | inactive
3 | N=c1sc2cc(OC(F)(F)F)ccc2n1CCn1cc(-c2cccc3ccccc23)nn1 | inactive | Active | inactive | inactive | inactive | inactive | inactive | inactive
4 | N=c1sc2cc(OC(F)(F)F)ccc2n1CCn1cc(-c2ccc(C(F)(F)F)cc2)nn1 | inactive | Active | inactive | inactive | inactive | inactive | inactive | inactive
5 | N=c1sc2cc(OC(F)(F)F)ccc2n1CCn1cc(-c2ccc(F)cc2F)nn1 | inactive | Active | inactive | inactive | inactive | inactive | inactive | inactive
6 | N=c1sc2cc(OC(F)(F)F)ccc2n1CCn1cc(-c2ccc(C(=O)O)cc2)nn1 | Active | Active | inactive | inactive | inactive | inactive | inactive | inactive
7 | Cc1cccc(-c2cn(CCn3c(=N)sc4cc(OC(F)(F)F)ccc43)nn2)c1 | inactive | Active | inactive | inactive | inactive | inactive | inactive | inactive
8 | COc1ccccc1-c1cn(CCn2c(=N)sc3cc(OC(F)(F)F)ccc32)nn1 | inactive | Active | inactive | inactive | inactive | inactive | inactive | inactive
9 | N=c1sc2cc(OC(F)(F)F)ccc2n1CCn1cc(-c2cccc(Cl)c2)nn1 | inactive | Active | inactive | inactive | inactive | inactive | inactive | inactive
10 | CCCCCc1ccc(-c2cn(CCn3c(=N)sc4cc(OC(F)(F)F)ccc43)nn2)cc1 | inactive | Active | inactive | inactive | inactive | inactive | inactive | inactive
11 | Cc1ccc(-c2cn(CCn3c(=N)sc4cc(OC(F)(F)F)ccc43)nn2)cc1 | inactive | Active | inactive | inactive | inactive | inactive | inactive | inactive
12 | CC(C)CCc1cn(CCn2c(=N)sc3cc(OC(F)(F)F)ccc32)nn1 | inactive | Active | inactive | inactive | inactive | inactive | inactive | inactive
13 | N=c1sc2cc(OC(F)(F)F)ccc2n1CCn1cc(-c2cccc(F)c2)nn1 | inactive | Active | inactive | inactive | inactive | inactive | inactive | inactive
14 | CCOC(=O)c1cn(CCn2c(=N)sc3cc(OC(F)(F)F)ccc32)nn1 | inactive | Active | inactive | inactive | inactive | inactive | inactive | inactive
15 | CC(C)(C)c1ccc(-c2cn(CCn3c(=N)sc4cc(OC(F)(F)F)ccc43)nn2)cc1 | inactive | Active | inactive | inactive | inactive | inactive | inactive | inactive
16 | N=c1sc2cc(OC(F)(F)F)ccc2n1CCn1cc(-c2cccc(N)c2)nn1 | inactive | Active | inactive | inactive | inactive | inactive | inactive | inactive
17 | N=c1sc2cc(OC(F)(F)F)ccc2n1CCn1cc(-c2ccccc2Br)nn1 | inactive | Active | inactive | inactive | inactive | inactive | inactive | inactive
18 | N=c1sc2cc(OC(F)(F)F)ccc2n1CCn1cc(C2CC2)nn1 | inactive | Active | inactive | inactive | inactive | inactive | inactive | inactive
19 | N=c1sc2cc(OC(F)(F)F)ccc2n1CCn1cc(-c2cc(C(F)(F)F)cc(C(F)(F)F)c2)nn1 | inactive | Active | inactive | inactive | inactive | inactive | inactive | inactive
20 | CC(C)(C)c1cn(CCn2c(=N)sc3cc(OC(F)(F)F)ccc32)nn1 | inactive | Active | inactive | inactive | inactive | inactive | inactive | inactive
21 | N=c1sc2cc(OC(F)(F)F)ccc2n1CCn1cc(-c2cc(F)cc(F)c2)nn1 | inactive | Active | inactive | inactive | inactive | inactive | inactive | inactive
22 | N=c1sc2cc(OC(F)(F)F)ccc2n1CCn1cc(-c2ccccc2Cl)nn1 | inactive | Active | inactive | inactive | inactive | inactive | inactive | inactive
23 | N=c1sc2cc(OC(F)(F)F)ccc2n1CCn1cc(-c2cccs2)nn1 | Active | Active | inactive | inactive | inactive | inactive | inactive | inactive
24 | CN(C)c1ccc(-c2cn(CCn3c(=N)sc4cc(OC(F)(F)F)ccc43)nn2)cc1 | inactive | Active | inactive | inactive | inactive | inactive | inactive | inactive
25 | CC(C)Cc1cn(CCn2c(=N)sc3cc(OC(F)(F)F)ccc32)nn1 | inactive | Active | inactive | inactive | inactive | inactive | inactive | inactive
26 | N#Cc1ccc(-c2cn(CCn3c(=N)sc4cc(OC(F)(F)F)ccc43)nn2)cc1 | inactive | Active | inactive | inactive | inactive | inactive | inactive | inactive
27 | CCCc1cn(CCn2c(=N)sc3cc(OC(F)(F)F)ccc32)nn1 | inactive | Active | inactive | inactive | inactive | inactive | inactive | inactive
28 | N=c1sc2cc(OC(F)(F)F)ccc2n1CCn1cc(-c2ccc(N)cc2)nn1 | inactive | Active | inactive | inactive | inactive | inactive | inactive | inactive

From ChEMBL document CHEMBL4145631, “Riluzole-Triazole Hybrids as Novel Chemical Probes for Neuroprotection in Amyotrophic Lateral Sclerosis” (ACS Med Chem Lett, 2018)
